Reference: ChEMBL document CHEMBL5029148, “Discovery of Arylsulfonamides as Dual Orexin Receptor Agonists” (J Med Chem, 2021)
Calls of active or inactive are those of the source. The rule behind the calls is not given here.

Tests used:
Orexin receptor type 2 [1] = target: T1, Orexin receptor type 2 (Homo sapiens, UniProt O43614); test: Agonist activity at human OX2R stably expressed in CHO RD-HGA16 cells assessed as fluorescence changes measured after 30 mins by calcium mobilization assay; format: functional, cell-based
T1 sequence (O43614 whole entry): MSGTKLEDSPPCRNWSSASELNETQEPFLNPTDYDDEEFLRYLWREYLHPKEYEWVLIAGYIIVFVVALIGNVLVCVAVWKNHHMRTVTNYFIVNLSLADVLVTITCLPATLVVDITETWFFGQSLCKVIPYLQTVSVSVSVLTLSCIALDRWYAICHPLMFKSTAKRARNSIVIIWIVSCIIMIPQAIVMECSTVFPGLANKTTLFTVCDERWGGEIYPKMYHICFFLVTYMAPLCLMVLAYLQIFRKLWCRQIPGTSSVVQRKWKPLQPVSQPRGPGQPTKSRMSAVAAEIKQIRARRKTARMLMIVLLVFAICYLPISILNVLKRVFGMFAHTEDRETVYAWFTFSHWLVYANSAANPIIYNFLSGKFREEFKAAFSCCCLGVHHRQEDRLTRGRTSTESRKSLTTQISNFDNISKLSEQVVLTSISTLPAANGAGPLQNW

[2] = target: T2, Orexin/Hypocretin receptor type 1 (Homo sapiens, UniProt O43613); test: Agonist activity at human OX1R stably expressed in CHO RD-HGA16 cells assessed as fluorescence changes measured after 30 mins by calcium mobilization assay; format: functional, cell-based
T2 sequence (O43613 whole entry): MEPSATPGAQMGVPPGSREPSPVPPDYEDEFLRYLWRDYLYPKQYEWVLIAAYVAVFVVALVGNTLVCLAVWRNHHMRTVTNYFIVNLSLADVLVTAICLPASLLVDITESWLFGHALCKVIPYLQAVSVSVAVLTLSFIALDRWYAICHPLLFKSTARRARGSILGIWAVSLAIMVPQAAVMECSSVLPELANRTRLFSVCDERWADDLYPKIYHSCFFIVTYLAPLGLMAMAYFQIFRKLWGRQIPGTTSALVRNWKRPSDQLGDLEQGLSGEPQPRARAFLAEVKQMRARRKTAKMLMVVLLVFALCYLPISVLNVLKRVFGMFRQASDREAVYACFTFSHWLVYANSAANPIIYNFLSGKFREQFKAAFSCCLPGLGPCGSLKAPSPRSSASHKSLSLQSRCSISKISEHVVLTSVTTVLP

[3] = target: T2, Orexin/Hypocretin receptor type 1; test: Agonist activity at human OX1R stably expressed in CHO cells; format: functional, cell-based, CHO-RD-HGA16
Mus musculus [4] = test: Sleep modulation activity in mouse assessed as decrease in time spent in rapid eye movement sleep at 40 mg/kg, ip measured after 4 hrs post injection; format: functional, organism-based
How it was run: (§1)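 Twelve-month-old mice implanted under ketamine/xylazine with telemetric EEG/EMG electrodes, and allowed 7–10 days or more to recover. They were housed on 12-h light/dark (lights on 06:00) at 21–22°C. Counterbalanced crossover: 40 mg/kg i.p. in 0.3 ml saline or saline, given at ZT 4–4.5, at least 48 h apart. Manual 10-s epoch scoring (wake/NREM/REM) over 0–4 h gave % time, transitions, episode number and duration. Mean ± SEM.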

Mus musculus [5] = test: Sleep modulation activity in mouse assessed as reduction in transition between states by measuring stabilization of reduced sleep/wake fragmentation at 40 mg/kg, ip measured after 4 hrs post injection; format: functional, organism-based; how it was run: as §1
Mus musculus [6] = test: Sleep modulation activity in mouse assessed as increase in time spent in wakefulness at 40 mg/kg, ip measured after 4 hrs post injection; format: functional, organism-based; how it was run: as §1
Mus musculus [7] = test: Sleep modulation activity in mouse assessed as decrease in time spent in non-rapid eye movement sleep at 40 mg/kg, ip measured after 4 hrs post injection; format: functional, organism-based; how it was run: as §1
Mus musculus [8] = test: Sleep modulation activity in mouse assessed as effect on number of episodes of rapid eye movement sleep at 40 mg/kg, ip measured after 4 hrs post injection; format: functional, organism-based; how it was run: as §1
Mus musculus [9] = test: Sleep modulation activity in mouse assessed as reduction in number of episodes of wake at 40 mg/kg, ip measured after 4 hrs post injection
Mus musculus [10] = test: Sleep modulation activity in mouse assessed as reduction in number of episodes of non-rapid eye movement sleep at 40 mg/kg, ip measured after 4 hrs post injection
Mus musculus [11] = test: Sleep modulation activity in mouse assessed as increase in time spent in rapid eye movement sleep during light phase at 20 mg/kg, ip measured up to 6 hrs of post injection; format: functional, organism-based; settings: time hrs <=6
Mus musculus [12] = test: Sleep modulation activity in mouse assessed as increase in time spent in wakefulness during light phase at 20 mg/kg, ip measured up to 6 hrs of post injection; format: functional, organism-based; settings: time hrs <=6
Mus musculus [13] = test: Sleep modulation activity in mouse assessed as decrease in time spent in non-rapid eye movement sleep during light phase at 30 to 300 nmol, icv measured up to 3 hrs of post injection; format: functional, organism-based; settings: dose 30-300 nmol, time hrs <=3
Mus musculus [14] = test: Sleep modulation activity in mouse assessed as decrease in time spent in rapid eye movement sleep during light phase at 40 to 60 mg/kg, ip measured up to 3 hrs of post injection; settings: dose 40-60 mg/kg, time hrs <=3
Mus musculus [15] = test: Sleep modulation activity in mouse assessed as increase in time spent in wakefulness during light phase at 40 to 60 mg/kg, ip measured up to 3 hrs of post injection; settings: dose 40-60 mg/kg, time hrs <=3
Mus musculus [16] = test: Sleep modulation activity in mouse assessed as increase in time spent in wakefulness during light phase at 30 to 300 nmol, icv measured up to 3 hrs of post injection; format: functional, organism-based; settings: dose 30-300 nmol, time hrs <=3
Orexin receptor type 2 [17] = target: T1, Orexin receptor type 2; test: Agonist activity at human OX2R stably expressed in CHO cells; format: functional, cell-based, CHO-RD-HGA16

EC50 (Orexin receptor type 2 [1]) | EC50 [2] | Compound | other results
376 nM | 0.666 µM | COc1ccc(-c2cccc(C(=O)N(C)C)c2)cc1S(=O)(=O)Nc1cccc(NCC(C)NC(=O)c2cccc(C)c2)c1 (stereo not drawn) | 
> 10000 nM |  | COc1ccc(/C=C/C(=O)N(C)C)cc1S(=O)(=O)Nc1cccc(NCCNC(=O)c2cccc(C)c2)c1 | 
166 nM |  | COc1ccc(-c2csc(C(=O)N(C)C)c2)cc1S(=O)(=O)Nc1cccc(NCCNC(=O)c2cccc(C)c2)c1 | 
> 10000 nM | > 10 µM | COc1ccc(-c2cccc(C(=O)N(C)C)c2)cc1S(=O)(=O)Nc1cccc(N2CCN(C(=O)c3ccccc3N(C)C)CC2)c1 | 
 | > 10 µM | COc1ccc(-c2cccc(C(=O)N(C)c3ccccn3)c2)cc1S(=O)(=O)Nc1cccc(NCCNC(=O)c2cccc(C)c2)c1 | 
 | > 10 µM | COc1ccc(-c2cccc(C(=O)NCc3ccccn3)c2)cc1S(=O)(=O)Nc1cccc(NCCNC(=O)c2cccc(C)c2)c1 | 
 | > 10 µM | COc1ccc(-c2cccc(C(=O)N(C)Cc3ccccc3)c2)cc1S(=O)(=O)Nc1cccc(NCCNC(=O)c2cccc(C)c2)c1 | 
560 nM | > 10 µM | COc1ccc(-c2cccc(CN(C)C)c2)cc1S(=O)(=O)Nc1cccc(NCCNC(=O)c2ccccc2N(C)C)c1 | 
165 nM | 0.824 µM | COc1ccc(-c2cccc(C(=O)N(C)C)c2)cc1S(=O)(=O)Nc1cccc(NCCNC(=O)c2ccccc2N(C)C)c1 | Activity (Mus musculus [11]): inactive; Activity (Mus musculus [12]): inactive; Activity (Mus musculus [13]): Active; Activity (Mus musculus [14]): Active; Activity (Mus musculus [15]): Active; Activity (Mus musculus [16]): Active

The next lines start with the compound.

Compound | EC50 (Orexin receptor type 2 [1]) | EC50 [2] | other results
COc1ccc(-c2cccc(C(=O)N(C)Cc3ccncc3)c2)cc1C(=O)Nc1cccc(NCCNC(=O)c2cccc(C)c2)c1 | 863 nM | > 10 µM | 
COc1ccc(-c2cccc(C(=O)N(C)C)c2)cc1C(=O)Nc1cccc(NCCNC(=O)c2cccc(C)c2)c1 | 1270 nM | > 10 µM | 
COc1ccc(-c2cccc(C(=O)NCCN(C)C)c2)cc1S(=O)(=O)Nc1cccc(NCCNC(=O)c2cccc(C)c2)c1 |  | > 10 µM | 
COc1ccc(CCC(=O)N(C)C)cc1S(=O)(=O)Nc1cccc(NCCNC(=O)c2cccc(C)c2)c1 | > 10000 nM |  | 
COC(=O)N1CCC[C@H](NS(C)(=O)=O)[C@@H]1CO[C@H]1CC[C@@H](c2ccccc2)CC1 [DANAVOREXTON] |  |  | EC50 ([3]; read-out: EC50): > 30 µM
COc1ccc(-c2cccc(C(=O)N(C)C)c2)cc1S(=O)(=O)Nc1cccc(N2CCN(C(=O)c3cccc(C)c3)CC2)c1 | > 10000 nM | > 10 µM | 
COc1ccc(-c2cccc(C(=O)N(C)C)c2)cc1S(=O)(=O)Nc1cccc(CCNC(=O)c2ccccc2-n2nccn2)c1 |  |  | EC50 ([3]; read-out: pEC50 (converted)): < 35.5 µM
COc1ccc(-c2cccc(C(=O)N(C)Cc3ccncc3)c2)cc1S(=O)(=O)Nc1cccc(NCCNC(=O)c2cccc(C)c2)c1 |  |  | Activity (Mus musculus [4]): Active; Activity (Mus musculus [5]): Active; Activity (Mus musculus [6]): Active; Activity (Mus musculus [7]): Active; Activity (Mus musculus [8]): inactive; Activity (Mus musculus [9]): Active; Activity (Mus musculus [10]): Active
Cc1ccc(Cn2c(=N)n(CC(O)c3ccc(Cl)c(Cl)c3)c3ccccc32)cc1 (stereo not drawn) |  |  | EC50 (Orexin receptor type 2 [17]): > 3.2 µM; EC50 ([3]; read-out: EC50): > 3.2 µM
